Blank lines part the entries; values can stand above or below the molecule they belong to. The source made the active and inactive calls. No cut-off for these calls is given here.
Key:
A549 [1] = experiment: Induction of cell cycle arrest in human A549 cells assessed as accumulation of cells at G2/M phase at > 22 uM incubated for 24 hrs by PI staining based flow cytometric analysis; assay type: functional
Summary of the method: (§1)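 A549 cells were grown 48 h, then given compound or DMSO for 24 h, with nocodazole as control. Cells were fixed in 70% ice-cold ethanol overnight and stained with 30 μg/mL propidium iodide. DNA content was read by flow cytometry, with linear gates for G0/G1, S and G2/M. Mean ± s.d. of 2–3 independent experiments; G2/M versus DMSO tested by Dunnett's test.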

A549 [2] = experiment: Induction of cell cycle arrest in human A549 cells assessed as accumulation of cells at G2/M phase at 66 uM incubated for 24 hrs by PI staining based flow cytometric analysis; assay type: functional; summary of the method: as §1
A549 [3] = experiment: Induction of mitotic arrest in human A549 cells assessed as increase in mitotic index at > 200 uM measured for 12 hrs by phase contrast microscopic analysis; assay type: functional, cell-based
MCF7 [4] = experiment: Induction of mitotic arrest in human MCF7 cells assessed as increase in mitotic index at > 200 uM measured for 12 hrs by phase contrast microscopic analysis; assay type: functional, cell-based
HeLa [5] = experiment: Induction of mitotic arrest in human HeLa cells assessed as increase in mitotic index at > 200 uM measured for 12 hrs by phase contrast microscopic analysis; assay type: functional, cell-based
A549 [6] = experiment: Induction of mitotic arrest in human A549 cells assessed as increase in mitotic index at > 50 uM measured for 12 hrs by phase contrast microscopic analysis; assay type: functional, cell-based
MCF7 [7] = experiment: Induction of mitotic arrest in human MCF7 cells assessed as increase in mitotic index at > 50 uM measured for 12 hrs by phase contrast microscopic analysis; assay type: functional, cell-based
HeLa [8] = experiment: Induction of mitotic arrest in human HeLa cells assessed as increase in mitotic index at > 50 uM measured for 12 hrs by phase contrast microscopic analysis; assay type: functional, cell-based
A549 [9] = experiment: Induction of cell cycle arrest in human A549 cells assessed as accumulation of cells at G2/M phase incubated for 24 hrs by PI staining based flow cytometry analysis; assay type: functional; conditions: for IC50: A549, 24 h; summary of the method: as §1
A549 [10] = experiment: Cytotoxicity against human A549 cells assessed as reduction in cell proliferation incubated for 72 hrs by MTT assay; assay type: toxicity, cell-based; conditions: a549, 72 h
Summary of the method: (§2)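 Cells were seeded at 2500 per well in DMEM/F12 and left 24 h at 37 °C in 5% CO2 before treatment. Compounds came from DMSO stocks and were given at final 100–0.045 μM, eight dilutions, in triplicate, for 72 h. MTT (up to 0.5 mg/mL) was then added for 1.5 h and formazan dissolved in DMSO was read at 565 nm. Signal was normalized to untreated cells and IC50 calculated.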

Tubulin (Homo sapiens) [11] = target: T1, Tubulin (Homo sapiens) (UniProt P68371+Q9H4B7+P0DPH7+P68366+Q13509+Q71U36+P04350+Q3ZCM7+P07437+P68363+Q9BQE3+Q6PEY2+Q13885+Q9BVA1+Q9BUF5); experiment: Destabilization of microtubule network (unknown origin) assessed as decrease in catastrophes frequency measured for 30 min by differential interference contrast microscopic analysis
Tubulin (Homo sapiens) [12] = target: T1, Tubulin (Homo sapiens); experiment: Destabilization of microtubule network (unknown origin) assessed as reduction in microtubule growth rate measured for 30 min by differential interference contrast microscopic analysis
A549 [13] = experiment: Induction of cell cycle arrest in human A549 cells assessed as accumulation of cells at G0/G1 phase incubated for 24 hrs by PI staining based flow cytometry analysis; assay type: functional; conditions: dose <= 64.0 µM; summary of the method: as §1
A549 [14] = experiment: Induction of cell cycle arrest in human A549 cells assessed as accumulation of cells at S phase incubated for 24 hrs by PI staining based flow cytometry analysis; assay type: functional; conditions: dose <= 64.0 µM; summary of the method: as §1
[15] = Cytotoxicity against HEK293T cells assessed as reduction in cell proliferation incubated for 72 hrs by MTT assay; assay type: toxicity, cell-based, HEK293; conditions: human; summary of the method: as §2
Tubulin (Bos taurus) [16] = experiment: Displacement of CPZ from tubulin (bovine brain) assessed as decrease in fluorescence intensity incubated for 1 hr by fluorescence based analysis; conditions: dose 100.0 µM
Tubulin (Bos taurus) [17] = experiment: Destabilization of microtubule network of purified bovine brain tubulin in vitro assessed as decrease in catastrophes frequency at 25 uM measured for 30 min by differential interference contrast microscopic analysis
Tubulin (Bos taurus) [18] = experiment: Destabilization of microtubule network of purified bovine brain tubulin in vitro assessed as decrease in microtubule growth rate at 25 uM measured for 30 min by differential interference contrast microscopic analysis relative to control; set-up: scale not given: the % may be the effect or the level left
A549 [19] = experiment: Induction of cell cycle arrest in human A549 cells assessed as accumulation of cells at G2/M phase at 116 uM incubated for 24 hrs by PI staining based flow cytometric analysis; assay type: functional; summary of the method: as §1
A549 [20] = experiment: Induction of cell cycle arrest in human A549 cells assessed as accumulation of cells at G2/M phase at 200 uM incubated for 24 hrs by PI staining based flow cytometric analysis; assay type: functional; summary of the method: as §1
Tubulin (Homo sapiens) [21] = target: T1, Tubulin (Homo sapiens); experiment: Destabilization of microtubule network (unknown origin) assessed as effect on microtubule growth rate measured for 30 min by differential interference contrast microscopic analysis
A549 [22] = experiment: Induction of cell cycle arrest in human A549 cells assessed as accumulation of cells at G2/M phase up to 200 uM incubated for 24 hrs by PI staining based flow cytometric analysis; assay type: functional; summary of the method: as §1

SMILES: O=C1CC[C@@H]2C[C@H](c3ccccc3)c3ccccc3N12 (racemic)
- Activity (A549 [1]): Active
- Activity (A549 [2]): Active
- Activity (A549 [3]): Active
- Activity (MCF7 [4]): Active
- Activity (HeLa [5]): Active
- Activity (A549 [6]): Active
- Activity (MCF7 [7]): Active
- Activity (HeLa [8]): Active
- IC50 (A549 [9]): 22 µM
- Activity (A549 [10]): Toxic
- Activity (Tubulin (Homo sapiens) [11]): Active
- Activity (Tubulin (Homo sapiens) [12]): Active

SMILES: O=C1CCC(/C=C/c2ccccc2)N1c1ccccc1 (racemic)
- Activity (A549 [19]): Active
- Activity (A549 [20]): Active
- Activity (A549 [3]): Active
- Activity (MCF7 [4]): Active
- Activity (HeLa [5]): Active
- IC50 (A549 [9]): 82 µM
- Activity (A549 [10]): Toxic
- Activity (Tubulin (Homo sapiens) [11]): Active
- Activity (Tubulin (Homo sapiens) [12]): Active

SMILES: CC(C)(C)c1ccc(N2C(=O)CCC2/C=C/c2ccccc2)cc1 (racemic)
- Activity (Tubulin (Homo sapiens) [21]): No effect

SMILES: Cc1ccc(/C=C/C2CCC(=O)N2c2ccccc2)cc1 (racemic)
- Activity (A549 [22]): inactive
- Activity (Tubulin (Homo sapiens) [21]): Active

SMILES: Cc1ccccc1C1CCC(=O)N1c1ccc([N+](=O)[O-])cc1 (racemic)
- Activity (Tubulin (Homo sapiens) [21]): No effect

SMILES: O=C1CCC(c2c3ccccc3cc3ccccc23)N1c1ccc(C(F)(F)F)cc1 (racemic)
- Activity (Tubulin (Homo sapiens) [21]): No effect

Continued, in another order:

- IC50 (A549 [9]): 5.9 µM
- Activity (Tubulin (Bos taurus) [16]): Active
- Activity (Tubulin (Bos taurus) [17]): Active
- Activity (Tubulin (Bos taurus) [18]): > 50%
SMILES: O=C1CC[C@@H]2C[C@H](c3cccc(O)c3)c3ccccc3N12 (racemic)
- Activity (A549 [13]): Dose-dependent-effect
- Activity (A549 [14]): Dose-dependent-effect
- Activity (A549 [9]; dose <= 64.0 µM): Dose-dependent-effect
- IC50 at 72 h [15]: 4.1 µM

- Activity (Tubulin (Homo sapiens) [21]): No effect
- Activity (Tubulin (Homo sapiens) [11]): inactive
SMILES: COc1cc(N2C(=O)CCC2c2ccc(Br)cc2)cc(OC)c1OC (racemic)

- Activity (Tubulin (Homo sapiens) [21]): No effect
- Activity (Tubulin (Homo sapiens) [11]): inactive
SMILES: COc1ccc(C2CCC(=O)N2c2cc(OC)c(OC)c(OC)c2)cc1OC (racemic)

- Activity (Tubulin (Homo sapiens) [21]): No effect
SMILES: COc1ccc(C2CCC(=O)N2c2cccc3[nH]ccc23)cc1OC (racemic)

- Activity (Tubulin (Homo sapiens) [21]): Active
SMILES: COc1ccc(N2C(=O)CCC2/C=C/c2ccc(C)cc2)cc1OC (racemic)
- Activity (A549 [22]): inactive

- Activity (Tubulin (Homo sapiens) [21]): Active
SMILES: COc1ccc(N2C(=O)CCC2c2ccc(OC)c(OC)c2)cc1 (racemic)

- Activity (Tubulin (Homo sapiens) [21]): Active
SMILES: Cc1ccc([C@H]2C[C@H]3CCC(=O)N3c3ccccc32)cc1 (racemic)
- Activity (A549 [2]): inactive
